# Data taken from ChEMBL document CHEMBL1641413, “Identification of 3-sulfonylindazole derivatives as potent and selective 5-HT(6) antagonists” (Bioorg Med Chem, 2011).
# Activity calls are given as the source filed them. The rule behind the calls is not given here.
# How the values were obtained:
# [1] = % bound in plasma; assay type: ADME, cell-free; conditions: read-out: PPB
# [2] = target: T1, 5-hydroxytryptamine receptor 6 (Homo sapiens, UniProt P50406); test: Displacement of [3H]-LSD from cloned human 5-HT6 receptor expressed in human HeLa cells; assay type: cell-based
# T1 sequence (P50406 whole entry): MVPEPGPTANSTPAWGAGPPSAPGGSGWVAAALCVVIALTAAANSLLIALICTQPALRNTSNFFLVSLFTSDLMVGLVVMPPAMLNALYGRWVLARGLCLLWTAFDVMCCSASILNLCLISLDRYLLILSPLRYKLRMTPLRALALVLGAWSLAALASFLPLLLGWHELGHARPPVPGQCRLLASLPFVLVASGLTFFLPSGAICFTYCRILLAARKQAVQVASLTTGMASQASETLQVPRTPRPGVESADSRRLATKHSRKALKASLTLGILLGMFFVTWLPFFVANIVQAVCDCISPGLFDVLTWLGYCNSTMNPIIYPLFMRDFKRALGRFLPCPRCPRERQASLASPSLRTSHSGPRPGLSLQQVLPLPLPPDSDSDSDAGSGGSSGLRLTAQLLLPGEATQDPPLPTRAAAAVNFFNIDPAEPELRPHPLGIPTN
# Procedure, shortened: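 Radioligand displacement of [³H]-LSD from cloned human 5-HT6 receptors stably expressed in HeLa cells; compounds tested as HCl salts; Ki values determined in triplicate.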
# [3] = target: T1, 5-hydroxytryptamine receptor 6; test: Antagonist activity at cloned human 5-HT6 receptor expressed in human HeLa cells assessed as inhibition of 5HT-induced cyclic AMP formation; assay type: functional, cell-based
# [4] = target: D(2) dopamine receptor (Homo sapiens, UniProt P14416); test: Binding affinity to dopamine D2 receptor
# Sequence of D(2) dopamine receptor (P14416 whole entry): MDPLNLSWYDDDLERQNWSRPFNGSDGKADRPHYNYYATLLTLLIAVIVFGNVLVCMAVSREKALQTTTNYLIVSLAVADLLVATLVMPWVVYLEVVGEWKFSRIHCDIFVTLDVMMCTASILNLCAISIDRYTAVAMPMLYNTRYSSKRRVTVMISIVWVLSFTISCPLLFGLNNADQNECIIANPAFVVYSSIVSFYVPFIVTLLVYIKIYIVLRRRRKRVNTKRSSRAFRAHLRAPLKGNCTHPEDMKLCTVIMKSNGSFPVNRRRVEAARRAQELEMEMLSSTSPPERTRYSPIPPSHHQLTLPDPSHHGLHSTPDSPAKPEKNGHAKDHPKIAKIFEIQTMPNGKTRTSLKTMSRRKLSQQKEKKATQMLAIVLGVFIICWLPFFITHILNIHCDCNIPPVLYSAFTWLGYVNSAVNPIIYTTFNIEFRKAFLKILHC
# [5] = target: T2, 5-hydroxytryptamine receptor 2C (Homo sapiens, UniProt P28335); test: Binding affinity to 5-HT2C receptor
# T2 sequence (P28335 whole entry): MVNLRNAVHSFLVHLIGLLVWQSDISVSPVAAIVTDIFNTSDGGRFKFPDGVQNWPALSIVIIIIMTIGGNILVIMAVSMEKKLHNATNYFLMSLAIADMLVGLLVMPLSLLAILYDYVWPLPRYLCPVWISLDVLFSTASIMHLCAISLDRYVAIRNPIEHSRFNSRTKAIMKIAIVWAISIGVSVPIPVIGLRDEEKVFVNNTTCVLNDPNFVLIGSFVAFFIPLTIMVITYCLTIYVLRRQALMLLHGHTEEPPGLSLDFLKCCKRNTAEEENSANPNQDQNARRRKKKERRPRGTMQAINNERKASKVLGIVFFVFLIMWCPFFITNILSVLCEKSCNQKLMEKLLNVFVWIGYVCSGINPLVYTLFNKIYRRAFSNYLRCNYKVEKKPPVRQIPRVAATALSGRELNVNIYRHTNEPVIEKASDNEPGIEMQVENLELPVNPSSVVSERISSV
# [6] = Solubility of the compound in water; assay type: physicochemical
# [7] = target: T3, 5-hydroxytryptamine receptor 2B (Homo sapiens, UniProt P41595); test: Agonist activity at 5-HT2B receptor at 0.1 nM to 10 uM by FLIPR assay; assay type: functional
# T3 sequence (P41595 whole entry): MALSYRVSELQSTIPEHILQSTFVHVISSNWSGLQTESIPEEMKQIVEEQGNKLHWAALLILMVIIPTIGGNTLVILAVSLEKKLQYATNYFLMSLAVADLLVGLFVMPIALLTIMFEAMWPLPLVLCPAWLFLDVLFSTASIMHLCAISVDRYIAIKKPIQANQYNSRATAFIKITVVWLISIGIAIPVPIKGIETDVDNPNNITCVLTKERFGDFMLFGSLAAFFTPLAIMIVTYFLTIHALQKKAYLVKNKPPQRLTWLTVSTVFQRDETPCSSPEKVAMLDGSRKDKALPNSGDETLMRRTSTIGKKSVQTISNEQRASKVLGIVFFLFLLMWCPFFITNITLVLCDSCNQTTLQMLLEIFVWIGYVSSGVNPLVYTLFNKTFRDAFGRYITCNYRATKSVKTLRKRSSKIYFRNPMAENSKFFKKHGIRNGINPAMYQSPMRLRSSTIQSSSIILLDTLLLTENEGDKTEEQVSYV
# [8] = target: 5-hydroxytryptamine receptor 1D (Homo sapiens, UniProt P28221); test: Binding affinity to 5-HT1D receptor
# Sequence of 5-hydroxytryptamine receptor 1D (P28221 whole entry): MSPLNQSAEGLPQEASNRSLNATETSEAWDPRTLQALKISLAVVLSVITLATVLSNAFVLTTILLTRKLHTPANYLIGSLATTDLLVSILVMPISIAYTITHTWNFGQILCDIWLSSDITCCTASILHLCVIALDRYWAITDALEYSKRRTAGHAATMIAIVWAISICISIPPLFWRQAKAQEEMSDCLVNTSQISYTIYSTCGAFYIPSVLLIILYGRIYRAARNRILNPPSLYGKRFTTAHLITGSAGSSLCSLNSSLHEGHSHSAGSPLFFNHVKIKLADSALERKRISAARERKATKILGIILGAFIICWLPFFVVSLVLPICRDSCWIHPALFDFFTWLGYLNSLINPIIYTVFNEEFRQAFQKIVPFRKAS
# [9] = target: 5-hydroxytryptamine receptor 1B (Homo sapiens, UniProt P28222); test: Binding affinity to 5-HT1B receptor
# Sequence of 5-hydroxytryptamine receptor 1B (P28222 whole entry): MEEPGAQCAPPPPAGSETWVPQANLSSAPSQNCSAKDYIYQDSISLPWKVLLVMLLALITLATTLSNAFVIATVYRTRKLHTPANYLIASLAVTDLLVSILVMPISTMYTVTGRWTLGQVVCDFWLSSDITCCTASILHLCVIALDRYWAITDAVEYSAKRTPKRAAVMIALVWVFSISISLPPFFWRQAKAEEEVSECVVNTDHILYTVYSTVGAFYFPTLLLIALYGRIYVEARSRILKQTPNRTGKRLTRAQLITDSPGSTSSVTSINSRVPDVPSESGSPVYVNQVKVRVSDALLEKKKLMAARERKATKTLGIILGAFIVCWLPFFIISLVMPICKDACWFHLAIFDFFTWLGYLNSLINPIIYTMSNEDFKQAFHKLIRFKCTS
# [10] = Half life in human microsomes; assay type: ADME, Microsome
# [11] = target: 5-hydroxytryptamine receptor 7 (Homo sapiens, UniProt P34969); test: Binding affinity to 5-HT7 receptor
# Sequence of 5-hydroxytryptamine receptor 7 (P34969 whole entry): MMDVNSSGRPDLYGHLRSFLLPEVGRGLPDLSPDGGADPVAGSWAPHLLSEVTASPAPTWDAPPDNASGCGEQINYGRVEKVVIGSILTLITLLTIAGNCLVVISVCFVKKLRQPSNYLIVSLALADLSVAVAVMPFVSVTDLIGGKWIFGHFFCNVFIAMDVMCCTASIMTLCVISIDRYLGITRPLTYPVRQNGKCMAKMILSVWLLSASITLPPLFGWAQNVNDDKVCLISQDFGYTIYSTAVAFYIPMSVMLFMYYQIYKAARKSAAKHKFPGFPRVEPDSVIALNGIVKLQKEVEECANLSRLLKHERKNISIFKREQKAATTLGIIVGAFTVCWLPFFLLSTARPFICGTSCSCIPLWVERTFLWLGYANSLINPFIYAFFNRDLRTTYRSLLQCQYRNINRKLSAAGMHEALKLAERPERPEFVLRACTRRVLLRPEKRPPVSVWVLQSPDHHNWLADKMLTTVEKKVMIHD
# [12] = target: T4, 5-hydroxytryptamine receptor 1A (Homo sapiens, UniProt P08908); test: Binding affinity to 5-HT1A receptor
# T4 sequence (P08908 whole entry): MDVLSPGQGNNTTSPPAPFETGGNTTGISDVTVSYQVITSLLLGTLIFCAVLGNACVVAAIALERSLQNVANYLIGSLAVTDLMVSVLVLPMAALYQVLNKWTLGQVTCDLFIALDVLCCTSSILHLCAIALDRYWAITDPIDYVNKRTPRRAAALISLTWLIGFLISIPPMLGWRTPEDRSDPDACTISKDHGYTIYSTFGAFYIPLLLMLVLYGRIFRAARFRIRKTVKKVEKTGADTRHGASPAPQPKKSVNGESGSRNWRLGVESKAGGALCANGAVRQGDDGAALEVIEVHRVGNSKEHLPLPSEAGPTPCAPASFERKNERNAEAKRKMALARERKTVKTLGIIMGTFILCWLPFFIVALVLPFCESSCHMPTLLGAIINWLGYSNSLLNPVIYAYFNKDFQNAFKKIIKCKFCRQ
# [13] = target: T3, 5-hydroxytryptamine receptor 2B; test: Binding affinity to 5-HT2B receptor
# [14] = Binding affinity to P-glycoprotein
# [15] = Half life in rat microsomes; assay type: ADME, Microsome
# [16] = target: T5, Alpha-2A adrenergic receptor (Homo sapiens, UniProt P08913); test: Binding affinity to adrenergic alpha2A receptor
# T5 sequence (P08913 whole entry): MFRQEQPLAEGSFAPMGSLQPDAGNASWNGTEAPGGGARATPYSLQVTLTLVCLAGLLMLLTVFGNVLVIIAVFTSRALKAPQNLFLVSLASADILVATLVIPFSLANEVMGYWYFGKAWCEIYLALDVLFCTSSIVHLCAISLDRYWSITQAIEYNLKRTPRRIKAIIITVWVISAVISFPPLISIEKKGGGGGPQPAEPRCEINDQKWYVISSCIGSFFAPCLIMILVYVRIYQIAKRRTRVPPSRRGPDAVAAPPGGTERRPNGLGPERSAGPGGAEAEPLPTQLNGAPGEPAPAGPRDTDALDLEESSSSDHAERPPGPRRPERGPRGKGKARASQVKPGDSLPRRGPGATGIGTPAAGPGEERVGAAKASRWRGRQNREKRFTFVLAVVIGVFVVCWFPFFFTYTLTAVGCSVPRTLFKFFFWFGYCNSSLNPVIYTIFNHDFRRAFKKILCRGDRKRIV
SMILES,fraction unbound [1],Ki [2] [nM],IC50 [3] [nM],also measured
O=C(Nc1cccc2c(S(=O)(=O)c3cccc4ccccc34)n[nH]c12)C1CCNCC1,> 0.2,28,–,–
O=S(=O)(c1cccc2ccccc12)c1n[nH]c2c(NC3CCNCC3)cccc12,> 0.2,30,–,–
CC(C)[C@H](N)CNc1ccc2[nH]nc(S(=O)(=O)c3cccc4ccccc34)c2c1,> 0.2,–,–,–
O=S(=O)(c1cccc2ccccc12)c1n[nH]c2ccc(NC3CCCNC3)cc12 (stereo unspecified),> 0.2,1.7,95,–
O=S(=O)(c1ccccc1)c1n[nH]c2ccc(NC3CCNCC3)cc12,> 0.2,3.1,125,–
NCCNc1ccc2[nH]nc(S(=O)(=O)c3cccc4ccccc34)c2c1,> 0.2,6.7,13,–
O=S(=O)(c1cccc2ccccc12)c1n[nH]c2cc(NCC3CCNCC3)ccc12,> 0.2,44,–,–
Cl.O=S(=O)(c1cccc(Cl)c1)c1n[nH]c2ccc(NC3CCNCC3)cc12,> 0.2,1,12,Ki [4]: > 5000 nM; Ki [5]: 2430 nM; solubility [6]: > 100 µg/mL; Activity [7]: inactive; Ki [8]: 410 nM; Ki [9]: 1660 nM; half-life [10]: > 30 min; Ki [11]: 3220 nM; Ki [12]: 455 nM; Ki [13]: 155 nM; Activity [14]: inactive; half-life [15]: > 30 min; Ki [16]: > 5000 nM
O=S(=O)(c1cccc2ccccc12)c1n[nH]c2cc(NC3CCNCC3)ccc12,> 0.2,53,–,–
O=S(=O)(c1cccc2ccccc12)c1n[nH]c2c(NC3CCCNC3)cccc12 (stereo unspecified),> 0.2,66,–,–
NCCC(=O)Nc1ccc2c(S(=O)(=O)c3cccc4ccccc34)n[nH]c2c1,> 0.2,24,456,–
O=C(Nc1cccc2c(S(=O)(=O)c3cccc4ccccc34)n[nH]c12)C1CCCNC1 (stereo unspecified),> 0.2,9.8,48,–
O=C(CCN1CCCCC1)Nc1cccc2c(S(=O)(=O)c3cccc4ccccc34)n[nH]c12,> 0.2,24,–,–
O=S(=O)(c1cccc2ccccc12)c1n[nH]c2cccc(NCC3CCNCC3)c12,> 0.2,9.5,21,–
O=C(CCN1CCCCC1)Nc1ccc2c(S(=O)(=O)c3cccc4ccccc34)n[nH]c2c1,> 0.2,12,90,–
O=S(=O)(c1cccc(F)c1)c1n[nH]c2ccc(NC3CCNCC3)cc12,> 0.2,6.7,94,–
Cl.O=S(=O)(c1ccc2ccccc2c1)c1n[nH]c2ccc(NC3CCNCC3)cc12,> 0.2,0.6,16,Ki [4]: > 5000 nM; Ki [5]: > 5000 nM; solubility [6]: > 100 µg/mL; Activity [7]: inactive; Ki [8]: > 5000 nM; Ki [9]: > 5000 nM; half-life [10]: > 30 min; Ki [11]: > 5000 nM; Ki [12]: 4350 nM; Ki [13]: 675 nM; Activity [14]: inactive; half-life [15]: > 30 min; Ki [16]: > 5000 nM
NCCNc1ccc2c(S(=O)(=O)c3cccc4ccccc34)n[nH]c2c1,> 0.2,17,87,–
CN(C)CCNC(=O)c1ccc2[nH]nc(S(=O)(=O)c3cccc4ccccc34)c2c1,> 0.2,2.9,103,–
O=S(=O)(c1cccc2ccccc12)c1n[nH]c2c(NCC3CCNCC3)cccc12,> 0.2,17,87,–
O=S(=O)(c1ccc(C(F)(F)F)cc1)c1n[nH]c2ccc(NC3CCNCC3)cc12,> 0.2,1.5,27,–

SMILES,fraction unbound [1],Ki [2] [nM],IC50 [3] [nM],also measured
NCCC(=O)Nc1cccc2c(S(=O)(=O)c3cccc4ccccc34)n[nH]c12,> 0.2,3.4,–,–
O=S(=O)(c1cccc2ccccc12)c1n[nH]c2cc(NC3CCCNC3)ccc12 (stereo unspecified),> 0.2,57,–,–
O=S(=O)(c1cccc2ccccc12)c1n[nH]c2cccc(NC3CCCNC3)c12 (stereo unspecified),> 0.2,4.2,88,–
O=C(NCCN1CCCCC1)c1ccc2[nH]nc(S(=O)(=O)c3cccc4ccccc34)c2c1,> 0.2,107,–,–
O=S(=O)(c1ccc(Cl)cc1)c1n[nH]c2ccc(NC3CCNCC3)cc12,> 0.2,2.3,44,–
Cl.NCCC(=O)Nc1ccc2[nH]nc(S(=O)(=O)c3cccc4ccccc34)c2c1,> 0.2,1.5,3.8,Ki [4]: > 5000 nM; Ki [5]: 573 nM; solubility [6]: > 100 µg/mL; Activity [7]: inactive; Ki [8]: > 5000 nM; Ki [9]: > 5000 nM; half-life [10]: > 30 min; Ki [11]: > 5000 nM; Ki [12]: > 5000 nM; Ki [13]: 344 nM; Activity [14]: inactive; half-life [15]: > 30 min; Ki [16]: > 5000 nM
CC(N)CNc1ccc2[nH]nc(S(=O)(=O)c3cccc4ccccc34)c2c1 (stereo unspecified),> 0.2,1.4,30,–
CCN(CC)CCC(=O)Nc1ccc2c(S(=O)(=O)c3cccc4ccccc34)n[nH]c2c1,> 0.2,65,–,–
COc1ccc(S(=O)(=O)c2n[nH]c3ccc(NC4CCNCC4)cc23)cc1,> 0.2,9.8,126,–
CN(C)CCC(=O)Nc1cccc2c(S(=O)(=O)c3cccc4ccccc34)n[nH]c12,> 0.2,4.8,137,–
CN(C)CCN(C)Cc1ccc2[nH]nc(S(=O)(=O)c3cccc4ccccc34)c2c1,> 0.2,14,91,–
CN(C)CCC(=O)Nc1ccc2c(S(=O)(=O)c3cccc4ccccc34)n[nH]c2c1,> 0.2,44,–,–
O=S(=O)(c1cccc2ccccc12)c1n[nH]c2ccc(NCC3CCNCC3)cc12,> 0.2,3.5,174,–
O=S(=O)(c1ccc(F)cc1)c1n[nH]c2ccc(NC3CCNCC3)cc12,> 0.2,6.3,118,–
NCCNCc1ccc2[nH]nc(S(=O)(=O)c3cccc4ccccc34)c2c1,> 0.2,12,156,–
Cc1cccc(S(=O)(=O)c2n[nH]c3ccc(NC4CCNCC4)cc23)c1,> 0.2,0.8,19,–
NCCNc1cccc2c(S(=O)(=O)c3cccc4ccccc34)n[nH]c12,> 0.2,17,93,–
O=C(Nc1ccc2c(S(=O)(=O)c3cccc4ccccc34)n[nH]c2c1)C1CCNCC1,> 0.2,31,–,–
CCN(CC)CCC(=O)Nc1cccc2c(S(=O)(=O)c3cccc4ccccc34)n[nH]c12,> 0.2,27,137,–
O=S(=O)(c1cccc2ccccc12)c1n[nH]c2ccc(CN3CCNCC3)cc12,> 0.2,0.24,19,–
O=S(=O)(c1cccc2ccccc12)c1n[nH]c2cccc(NC3CCNCC3)c12,> 0.2,2.8,56,–
